# Experimental data as given in article PMC7578760 (iScience, 2020).
# Experiments:
# [1] = tested on: ERK1/2; test: Western blot of activated ERK1/2 in 293T^CIC cells; type: cell-based, human; conditions: 10 μM, 4 h
# [2] = tested on: DUSP6; test: Western blot of DUSP6 expression in 1205Lu melanoma cells; type: cell-based; conditions: 1205Lu (BRAF^V600E), 2 μM PLX4032, 0, 6, 24 h
# [3] = tested on: ERK signaling; test: Block of ERK signaling in MCF7 cells; type: cell-based, human
# [4] = tested on: DUSP6; test: Western blot of DUSP6 expression in 293T / 293T^CIC cells; type: cell-based, human; conditions: parental 293T, 10 ng/mL FGF, various times; SCH772984 10 μM
# Summary of the method: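 Parental and CIC-knockout 293T cells grown in high-glucose DMEM with 10% FBS and penicillin-streptomycin. Cells stimulated with 10 ng/mL FGF for various times, with or without 10 uM ERK inhibitor, then lysed. DUSP6 detected by western blot.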
smiles,measurement,setting,value
CN1CCN(c2ccc(-c3ccncc3-c3cc(F)c(O)c(F)c3)cc2)CC1 [LJH685],levels of activated ERK1/2,[1],did not reduce the levels of activated ERK1/2
CCCS(=O)(=O)Nc1ccc(F)c(C(=O)c2c[nH]c3ncc(-c4ccc(Cl)cc4)cc23)c1F [PLX4032],DUSP6 expression,[2],time-dependent decrease of DUSP6 expression
O=C(Nc1ccc2[nH]nc(-c3ccncc3)c2c1)[C@@H]1CCN(CC(=O)N2CCN(c3ccc(-c4ncccn4)cc3)CC2)C1 [SCH772984],effectiveness to block ERK signaling,[3],not effective to block the ERK signaling in MCF7 cells
same,DUSP6 expression,[4],drop
